Measurements from ChEMBL document CHEMBL4177753, “Structural Modification of Natural Product Ganomycin I Leading to Discovery of a α-Glucosidase and HMG-CoA Reductase Dual Inhibitor Improving Obesity and Metabolic Dysfunction in Vivo” (J Med Chem, 2018).
The source made the active and inactive calls. The calls are words filed in the database; no cut-off is given here.

Assays:
[1] = Inhibition of rat small intestinal mucosal alpha-glucosidase using p-nitrophenyl-alpha-D-glucopyranoside as substrate after 40 mins by colorimetric method
Outline: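 Rat small intestinal mucosal α-glucosidase; several compound concentrations, each run three times in parallel; phosphate-buffer control replaces compound, blank replaces enzyme. Absorbance at 405 nm; % inhibition = blank-corrected OD of test versus control; IC50 derived from the concentration gradient.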

[2] = target: T1, 3-hydroxy-3-methylglutaryl-coenzyme A reductase (Sus scrofa) (UniProt Q1W675); assay: (§1) Inhibition of pig liver microsomal HMG-CoA reductase by colorimetric method
T1 sequence (whole entry): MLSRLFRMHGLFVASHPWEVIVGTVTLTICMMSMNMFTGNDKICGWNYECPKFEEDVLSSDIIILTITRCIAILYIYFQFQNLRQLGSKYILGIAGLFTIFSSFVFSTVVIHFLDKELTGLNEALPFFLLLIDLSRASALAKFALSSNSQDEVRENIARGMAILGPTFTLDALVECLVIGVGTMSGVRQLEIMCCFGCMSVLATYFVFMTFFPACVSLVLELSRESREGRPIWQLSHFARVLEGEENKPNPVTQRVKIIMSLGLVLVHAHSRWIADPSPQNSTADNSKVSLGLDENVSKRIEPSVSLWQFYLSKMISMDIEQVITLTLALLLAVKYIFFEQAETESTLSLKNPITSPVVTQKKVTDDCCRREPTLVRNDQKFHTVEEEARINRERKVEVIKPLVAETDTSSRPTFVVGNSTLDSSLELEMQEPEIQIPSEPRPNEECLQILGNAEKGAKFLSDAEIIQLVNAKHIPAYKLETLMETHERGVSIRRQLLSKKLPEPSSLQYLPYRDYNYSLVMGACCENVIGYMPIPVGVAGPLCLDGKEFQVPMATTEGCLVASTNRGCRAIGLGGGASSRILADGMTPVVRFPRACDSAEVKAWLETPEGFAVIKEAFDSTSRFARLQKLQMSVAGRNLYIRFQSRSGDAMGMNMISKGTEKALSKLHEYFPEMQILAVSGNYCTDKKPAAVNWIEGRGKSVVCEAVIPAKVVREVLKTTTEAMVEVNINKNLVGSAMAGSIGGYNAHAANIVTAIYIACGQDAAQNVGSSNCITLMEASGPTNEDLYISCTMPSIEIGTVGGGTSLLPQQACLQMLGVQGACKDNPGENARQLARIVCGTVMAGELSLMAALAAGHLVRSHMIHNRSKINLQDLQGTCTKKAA
Outline: (§2)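 Pig liver microsomal HMG-CoA reductase; compounds tested at several concentrations, each in triplicate; control uses phosphate buffer instead of compound, blank uses buffer instead of enzyme. Absorbance read at 405 nm; % inhibition from blank-corrected OD of test versus control; IC50 fitted from the inhibition-concentration series.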

[3] = target: T2, 3-hydroxy-3-methylglutaryl-coenzyme A reductase (Sus scrofa, UniProt Q1W675); assay: as §1; outline: as §2
T2 sequence (Q1W675 whole entry): T1 sequence (whole entry)

[4] = Inhibition of rat small intestinal mucosal alpha-glucosidase using p-nitrophenyl-alpha-D-glucopyranoside as substrate by HPLC method
Outline: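 Rat intestinal α-glucosidase; after incubation the product 4-nitrophenol is quantified at once by HPLC (gradient from 20% acetonitrile in water with 0.1‰ TFA to 100% acetonitrile over 10 min). Each concentration run 3 times in parallel; % inhibition from peak areas versus control minus control blank; IC50 from the concentration series.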

Mus musculus [5] = assay: Antiobesity activity in C57BL/6J DIO mouse assessed as reduction in weight gain at 3 mg/kg administered daily via oral gavage for 5 weeks relative to vehicle-treated control; type: functional
Outline: (§3)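 Male C57BL/6J mice on high-fat diet, n = 8 per group, grouped by blood glucose and body weight. Daily oral gavage at 0.3, 1.0 or 3.0 mg/kg in soybean vehicle for 5 weeks. Vehicle groups were on normal diet and on high-fat diet.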

Mus musculus [6] = assay: Antiobesity activity in C57BL/6J DIO mouse assessed as reduction in cumulative food intake at 3 mg/kg administered daily via oral gavage for 5 weeks; type: functional, organism-based; outline: as §3
Mus musculus [7] = assay: Antiobesity activity in C57BL/6J DIO mouse assessed as reduction in LEE index at 3 mg/kg administered daily via oral gavage for 5 weeks; type: functional, organism-based; outline: as §3

SMILES	IC50 [1]	inhibition [2]	IC50 [3]	IC50 [4]	Activity (Mus musculus [5])	Activity (Mus musculus [6])	Activity (Mus musculus [7])
CC(C)=CCC/C(C)=C/CCC1=C[C@H](c2ccccc2)OC1=O	1.24 µM	Dose-dependent effect	16.5 µM	–	–	–	–
CC(C)c1c(C(=O)Nc2ccccc2)c(-c2ccccc2)c(-c2ccc(F)cc2)n1CC[C@@H](O)C[C@@H](O)CC(=O)O [ATORVASTATIN]	–	–	0.93 µM	–	–	–	–
CC(C)=CCC/C(C)=C/CCC1=C[C@H](c2ccc3ccccc3c2)OC1=O	5.98 µM	Dose-dependent effect	49.8 µM	–	–	–	–
COc1ccc([C@H]2C=C(CC/C=C(\C)CCC=C(C)C)C(=O)O2)cc1	21.7 µM	Dose-dependent effect	6.21 µM	–	–	–	–
C[C@H]1O[C@H](O[C@H]2[C@H](O)[C@@H](O)[C@@H](O[C@H]3[C@H](O)[C@@H](O)C(O)O[C@@H]3CO)O[C@@H]2CO)[C@H](O)[C@@H](O)[C@@H]1N[C@H]1C=C(CO)[C@@H](O)[C@H](O)[C@H]1O (stereo partly drawn) [ACARBOSE]	1.26 µM	–	–	–	inactive	inactive	inactive
CC(C)=CCC/C(C)=C/CCC1=C[C@H](c2ccc([N+](=O)[O-])cc2)OC1=O	5.11 µM	Dose-dependent effect	7.43 µM	–	–	–	–
COCOc1ccccc1[C@H]1C=C(CC/C=C(\C)CCC=C(C)C)C(=O)O1	19.3 µM	Dose-dependent effect	8.9 µM	–	–	–	–
CC(C)=CCC/C(C)=C/CCC1=C[C@H](c2ccc(C(C)C)cc2)OC1=O	32.8 µM	Dose-dependent effect	112 µM	28.7 µM	–	–	–

The next lines start with results.

IC50 [1]	inhibition [2]	IC50 [3]	IC50 [4]	SMILES	Activity (Mus musculus [5])	Activity (Mus musculus [6])	Activity (Mus musculus [7])
2.04 µM	Dose-dependent effect	38.2 µM	–	CC(C)=CCC/C(C)=C/CCC1=C[C@H](c2cc(F)c(F)c(F)c2)OC1=O	–	–	–
0.26 µM	Dose-dependent effect	18.9 µM	–	CC(C)=CCC/C(C)=C/CCC1=C[C@H](c2ccccc2[N+](=O)[O-])OC1=O	–	–	–
0.29 µM	Dose-dependent effect	18.1 µM	0.23 µM	CC(C)=CCC/C(C)=C/CCC1=C[C@H](c2ccc(C)cc2)OC1=O	–	–	–
0.17 µM	Dose-dependent effect	14.2 µM	0.16 µM	CCc1ccc([C@H]2C=C(CC/C=C(\C)CCC=C(C)C)C(=O)O2)cc1	–	–	–
12.1 µM	Dose-dependent effect	13.2 µM	–	COc1ccc(OC)c([C@H]2C=C(CC/C=C(\C)CCC=C(C)C)C(=O)O2)c1	–	–	–
2.27 µM	Dose-dependent effect	6.76 µM	–	CC(C)=CCC/C(C)=C/CCC1=C[C@H](c2ccccc2O)OC1=O	–	–	–
0.38 µM	–	–	–	CC(C)=CCC/C(C)=C/CCC1=C[C@H](c2cc(O)ccc2O)OC1=O	–	–	–
1.59 µM	Dose-dependent effect	25.1 µM	–	CC(C)=CCC/C(C)=C/CCC1=C[C@H](c2cc(F)ccc2F)OC1=O	–	–	–
